Holding throughout (format): functional
Holding throughout (settings): sc

For assay [1], the system named is Rattus norvegicus. Kind of assay: Dose to antagonise, when given subcutaneously to 6-OH-DA-lesioned rats, using pergolide antagonism test.(in vivo). The method, boiled down:
(§1)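 Unilateral 6-OHDA-lesioned rats, tested 2–9 months after lesioning once stable contralateral circling was seen. Agonist was pergolide (0.05 μmol/kg sc) or SK&F 38393 (4.3 μmol/kg sc), given 2 h after the test compound. Inhibition was calculated as percent of each rat's own control circling response. Four to eight rats per dose.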

The test system of assay [2] is Rattus norvegicus. The assay can be described thus: Dose to antagonise, when given subcutaneously to rats (in vivo) using flexor reflex St 587 antagonism test.
Assay [3] deals with Rattus norvegicus. Kind of assay: Dose to antagonise, when given subcutaneously to rats (in vivo) using inhibition of locomotor motility test. Summed up:
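Locomotor activity of male Wistar rats was measured in photocell cages 2 h after test compound or saline. Four to eight animals per dose.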

The subject of assay [4] is Mus musculus. Kind of assay: Dose to antagonise, when given subcutaneously to mice (in vivo) using methyl phenidate antagonism test. The method, boiled down: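 Male NMRI mice (18–25 g) got test compound sc 2 h before methyl phenidate (222 μmol/kg sc). Mice were placed in pairs on corrugated cardboard in gnawing cages. Gnawing was judged 1 h later by inspecting the cardboard. Six to nine pairs per dose.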

Assay [5] concerns Rattus norvegicus. Kind of assay: Dose to antagonise, when given subcutaneously to 6-OH-DA-lesioned rats, using SK & F 38393 antagonism test.(in vivo). The method, boiled down:
as §1

For assay [6], the system named is Rattus norvegicus. Kind of assay: Dose to antagonise, when given subcutaneously to rats (in vivo) using quipazine antagonism test. Summed up:
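Rats got test compound 2 h before quipazine (15 μmol/kg sc). Each rat was observed singly in a perspex box, and head twitches were counted 30–40 min after quipazine. Inhibition was expressed as percent of a parallel control group. Four to eight rats per dose.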

For assay [7], the system named is Rattus norvegicus. The assay can be described thus: Dose to antagonise, when given subcutaneously to rats (in vivo) using catalepsy test, maximum effect 1-6h. Summed up:
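Male Wistar rats (170–270 g) were scored hourly 1–6 h after dosing on a vertical wire grid. Catalepsy counted as present after at least 15-s immobility. The maximum effect over 1–6 h was taken. Eight to twelve animals per dose.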

A word on the ED50: it is the dose at which the effect has come halfway, by size or by number of responders. A low value points to an effect at a small dose. `CN1CCN(C2Cc3ccccc3Sc3ccc(Cl)cc32)CC1` (stereo unspecified) [CLOROTEPINE]: the ED50 came to 0.033 µmol/kg in assay [1]; 0.064 µmol/kg in assay [2]; 0.18 µmol/kg in assay [3]; 0.19 µmol/kg in assay [4]; 0.25 µmol/kg in assay [5]; 0.019 µmol/kg in assay [6]. In assay [7], this compound had an ED50 of 1.3 µmol/kg.

Turning to `CN1CCN([C@H]2Cc3ccccc3Sc3ccc(Cl)cc32)CC1`, the ED50 was determined as 0.017 µmol/kg in assay [1]; 0.26 µmol/kg in assay [2]; 0.12 µmol/kg in assay [3]; 0.2 µmol/kg in assay [4]; 0.85 µmol/kg in assay [5]; 0.02 µmol/kg in assay [6]. Moreover, in assay [7], the ED50 turned out to be 0.65 µmol/kg.

As for `CN1CCN([C@@H]2Cc3ccccc3Sc3ccc(Cl)cc32)CC1`, the ED50 was 0.31 µmol/kg in assay [1]; 0.095 µmol/kg in assay [2]; 0.46 µmol/kg in assay [3]; 3.8 µmol/kg in assay [4]; 1.9 µmol/kg in assay [5]; 0.012 µmol/kg in assay [6]. This compound also came in with an ED50 in assay [7] of 24 µmol/kg.
